These results are taken from ChEMBL document CHEMBL2021827, “Caspase-1 inhibitors from an extremophilic fungus that target specific leukemia cell lines” (2012).

The structures appear in SMILES notation. Calls of active or inactive are those of the source. No cut-off for these calls is given here.

Experiment [1] relates to THP-1. Nature of the experiment: Inhibition of IL-1beta production in human THP1 cells at 250 uM by ELISA. In kind it is functional, cell-based. The essentials:
(§1)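 THP-1 cells are kept in RPMI with 10% FBS, 0.05 mM 2-mercaptoethanol, sodium pyruvate and penicillin/streptomycin/amphotericin B. They are differentiated with PMA (1 µg/mL) 24 h beforehand, scraped, and resuspended at 1.0 × 10^6 cells/mL. Cells are co-exposed to compound, LPS (20 ng/mL) and TiO2 nanowires (100 µg/mL) for 24 h at 37 °C in CO2. Supernatant IL-1β is measured by ELISA read at 490 nm.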
In general terms: In an ELISA, binding on a coated surface is turned into a signal by an enzyme label.

Another experiment concerns Leukemia cell. The experiment is described as follows: Cytotoxicity against human leukemia cells by MTS assay. In kind it is functional, cell-based. On the technique in general: Formazan colour is commonly taken as a measure of viable cells.
The target in a further experiment is T1, Caspase-1 (Homo sapiens) (UniProt P29466).
T1 sequence (whole entry): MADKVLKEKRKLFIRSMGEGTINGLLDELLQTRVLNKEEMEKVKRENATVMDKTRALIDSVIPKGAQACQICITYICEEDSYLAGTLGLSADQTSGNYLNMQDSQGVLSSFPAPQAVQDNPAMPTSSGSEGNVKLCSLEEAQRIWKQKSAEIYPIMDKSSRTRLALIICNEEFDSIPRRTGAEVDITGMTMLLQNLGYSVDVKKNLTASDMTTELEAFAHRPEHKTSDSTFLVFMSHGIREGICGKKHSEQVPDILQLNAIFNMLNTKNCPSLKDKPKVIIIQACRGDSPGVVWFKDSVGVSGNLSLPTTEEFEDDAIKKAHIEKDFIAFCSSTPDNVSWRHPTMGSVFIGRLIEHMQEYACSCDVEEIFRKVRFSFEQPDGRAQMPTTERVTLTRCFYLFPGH
Nature of the experiment: Inhibition of caspase-1 in human THP1 cells after 24 hrs by fluorometric assay. The experiment is classed as cell-based. As to conditions: THP-1.

A further experiment deals with RPMI-8226. Nature of the experiment: Cytotoxicity against human RPMI8226 cells by MTS assay. The experiment is classed as functional.
The subject of experiment [2] is THP-1. Nature of the experiment: Inhibition of IL-1beta production in human THP1 cells at 5 uM by dilution assay. In kind it is functional, cell-based. The essentials:
as §1

Another experiment deals with CCRF-CEM. The experiment is described as follows: Cytotoxicity against human CCRF-CEM cells by MTS assay. The experiment is classed as functional.
For another experiment, the system named is HL-60(TB). The experiment is described as follows: Cytotoxicity against human HL-60(TB) cells by MTS assay. The experiment is classed as functional.
For experiment [3], the system named is THP-1. Nature of the experiment: Inhibition of IL-1beta production in human THP1 cells at 50 uM by dilution assay. In kind it is functional, cell-based. The essentials:
as §1

Another experiment deals with SR. Nature of the experiment: Cytotoxicity against human SR cells by MTS assay. The experiment is classed as functional.

Take `C/C=C/c1cc(=O)c([C@@H]2OC(=O)c3cc(OC)cc(OC)c32)co1`: in the experiment on THP-1 [1], the inhibition entry was “Active”.

One may read the GI50 as the concentration that inhibits growth by half. A lower GI50 goes with greater sensitivity of the cells. Regarding `C/C=C/C1=CC2=CC(=O)[C@](C)(OC(=O)c3c(C)cc(O)cc3O)[C@H](O)[C@H]2CO1` [BERKAZAPHILONE B], the outcome in the experiment on Leukemia cell was Active. In addition, the inhibition entry in the experiment with THP-1 [1] and with THP-1 [2] was “Active” each time. Moreover, the IC100 against Caspase-1 (Homo sapiens) is 25 µM. In the experiment with RPMI-8226, this compound showed a GI50 of 2140 nM.

Turning to `COc1cc(OC)c2c(c1)C(=O)O[C@H]2c1coc(C)cc1=O` [PENISIMPLICISSIN], the outcome with Leukemia cell was Active. Further, in the experiment with THP-1 [1], the inhibition entry is “Active”. For the same compound, the GI50 in the experiment with CCRF-CEM is 200 nM; in the experiment with HL-60(TB) it was 1480 nM.

On to `CCCc1cc(=O)c([C@@H]2OC(=O)c3cc(OC)cc(OC)c32)co1`, for which, in the experiment with THP-1 [1], the inhibition entry is “Active”. Further, the inhibition result on Caspase-1 (Homo sapiens) was “inactive”. The outcome in the experiment on HL-60(TB) was inactive.

On to `C/C=C/C1=CC2=CC(=O)[C@](C)(O)[C@H](OC(=O)c3c(C)cc(O)cc3O)[C@H]2CO1` [BERKAZAPHILONE C], for which, in the experiment with Leukemia cell, the outcome was Active. Besides, the inhibition entry in the experiment with THP-1 [1] and in the experiment with THP-1 [3] was “Active” in each case. The IC100 at Caspase-1 (Homo sapiens) is 25 µM. Moreover, the GI50 with SR is 380 nM.
